# Reference: article PMC11143523 (Acta Pharmaceutica Sinica. B, 2024)
# Where “and” joins values, the source holds several entries; their conditions need not be identical. Equal entries are not always repeated. Square brackets hold non-standard residues; d marks the D form. Peptide text beside a SMILES is read from it. * marks the point of attachment. Ala(cPent) = N[C@@H](CC1CCCC1)C(=O)O; Cbz = O=C(OCc1ccccc1)*
# Assays:
# [1] = Pharmacokinetic study in mice; type: in vivo; settings: male, BALB/c, mouse, plasma, ip, 1 mg/kg
# How it was run: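 Male BALB/c mice (n = 3/group) dosed once i.p. at 1 mg/kg (5 mL/kg) in DMSO:Cremophor EL:10% HP-β-CD in saline (2:8:90). Blood taken from dorsal metatarsal vein predose and at 0.083–48 h. Plasma obtained by centrifugation at 4000 × g, 5 min, 4 °C. Analysed by LC‒MS/MS on C18 column with acetonitrile/water/0.1% formic acid gradient, negative MRM mode.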
# SW480 cells [2] = assay: Transwell migration assay; type: cell-based; settings: 20 μmol/L, 72 h
# How it was run: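 SW480 cells seeded at 1.5 × 10⁵ per insert in serum-free medium, with complete medium below. Test compound (20 μmol/L) or DMSO added to both chambers for 72 h. Nonmigrated cells swabbed off; migrated cells crystal-violet stained and counted. Counts normalized to DMSO-treated mean, n = 3 independent experiments, mean ± SD.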
# SW480 cells [3] = assay: Cell cytotoxicity assay; type: cell-based; settings: 20 μmol/L, 48 h
# APC‒Asef = target: T1, APC‒Asef (Homo sapiens, UniProt P25054); assay: Fluorescence-polarization; type: binding; settings: for inhibition at 400 µM: read-out: Inhibitory activity (inhibition rate %), at 400 μmol/L
# T1 sequence (P25054 303-739): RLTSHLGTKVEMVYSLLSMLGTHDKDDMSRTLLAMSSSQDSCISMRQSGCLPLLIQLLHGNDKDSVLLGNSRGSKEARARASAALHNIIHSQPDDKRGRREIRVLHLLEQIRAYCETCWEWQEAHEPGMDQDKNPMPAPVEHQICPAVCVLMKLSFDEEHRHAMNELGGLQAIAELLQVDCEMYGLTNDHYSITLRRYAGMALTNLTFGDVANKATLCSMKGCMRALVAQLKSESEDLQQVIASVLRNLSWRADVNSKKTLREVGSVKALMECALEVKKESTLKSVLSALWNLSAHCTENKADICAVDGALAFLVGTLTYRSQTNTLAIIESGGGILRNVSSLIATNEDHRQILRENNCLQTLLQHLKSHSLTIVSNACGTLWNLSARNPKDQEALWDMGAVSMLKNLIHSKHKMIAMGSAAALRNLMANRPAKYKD
# SW480 cells [4] = assay: Wound healing assay; type: cell-based; settings: 20 μmol/L, 48 h
# How it was run: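 SW480 cells (1 × 10⁶) grown to confluence at 37 °C, 5% CO₂, then scratched and PBS-washed. Cells cultured in 1% FBS medium with test compound (20 μmol/L) or DMSO. Wound imaged at scratching and after 48 h. Migration expressed relative to DMSO group, mean ± SD of n = 3 independent experiments.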
# APC‒Asef interaction [5] = target: T2, APC‒Asef interaction (Homo sapiens, UniProt P25054); assay: Co-IP of exogenous HA-APC and FLAG-Asef in treated HEK293T cells; type: cell-based; settings: 20 μmol/L, 48 h
# T2 sequence (P25054 303-876): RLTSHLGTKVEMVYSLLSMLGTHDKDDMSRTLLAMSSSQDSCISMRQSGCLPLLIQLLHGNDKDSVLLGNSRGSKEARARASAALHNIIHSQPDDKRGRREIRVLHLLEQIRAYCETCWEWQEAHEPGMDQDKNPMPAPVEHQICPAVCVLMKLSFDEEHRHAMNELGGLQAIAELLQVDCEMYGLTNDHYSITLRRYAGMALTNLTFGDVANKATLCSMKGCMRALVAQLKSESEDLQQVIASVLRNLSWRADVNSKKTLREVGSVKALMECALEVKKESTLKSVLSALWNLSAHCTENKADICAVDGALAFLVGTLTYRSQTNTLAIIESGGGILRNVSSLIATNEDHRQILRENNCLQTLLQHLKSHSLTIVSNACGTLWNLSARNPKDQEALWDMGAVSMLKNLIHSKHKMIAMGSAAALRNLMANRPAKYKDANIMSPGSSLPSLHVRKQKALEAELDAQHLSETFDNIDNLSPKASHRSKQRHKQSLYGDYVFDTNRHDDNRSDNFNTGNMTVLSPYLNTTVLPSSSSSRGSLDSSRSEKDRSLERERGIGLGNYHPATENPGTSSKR
# How it was run: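 HEK293T cells transfected with HA-APC (303‒876) and Flag-Asef plasmids, then exposed to test compound at 20 μmol/L or DMSO for 48 h. Cells lysed in 0.3% NP-40 buffer (50 mmol/L Tris-HCl pH 7.5, 150 mmol/L NaCl, PMSF, NaF, Na₃VO₄, protease inhibitors). Lysate incubated with anti-FLAG magnetic beads 3 h at 4 °C. Bound protein eluted by boiling 10 min at 95 °C in loading buffer.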
# APC‒Asef interaction [6] = target: T2, APC‒Asef interaction; assay: Co-IP of APC‒Asef in drug-treated HEK293T cell lysates; type: biochemical; settings: AT46 0.2, 1 or 5 μmol/L, 2 h
# [7] = IC50 ± SD, FP competition assay, three independent experiments
structure (smiles),measurement,setting,value
"C[C@H](NC(=O)OCc1ccccc1)C(=O)NCC(=O)N[C@@H](CCC(=O)O)C(=O)N[C@@H](C)C(=O)N[C@@H](CC1CCCC1)C(=O)N[C@@H](Cc1ccc(O)cc1)C(=O)N[C@@H](CCC(=O)O)C(N)=O [MAI-203, reference compound] (Cbz-AGEA[Ala(cPent)]YE-NH2; N-terminus and C-terminus assumed)",AUC(0-t),[1],52.4 ± 6.07 ng·h/mL
same,Cmax,[1],101 ± 25 ng/mL
same,MRT,[1],0.43 ± 0.07 h
same,Tmax,[1],0.25 h
same,half-life,[1],0.24 ± 0.06 h
CSc1ncc(Br)c(C(=O)N[C@@H](CCC(=O)OC(C)(C)C)C(=O)N[C@@H](Cc2ccc3ccccc3c2)C(=O)N[C@@H](CC(C)C)C(=O)N[C@@H]2C[C@H]2c2ccccc2)n1 [AT47],"migration of SW480 cells, Transwell",SW480 cells [2],suppressed the migration of SW480 cells
same,"survival ability (proliferative viability) of SW480 cells, CCK-8",SW480 cells [3],did not damage the survival ability of SW480 cells
same,inhibition at 400 µM,APC‒Asef,24.4%
same,"migration of SW480 cells, wound healing",SW480 cells [4],inhibited the migration of SW480 cells
same,AUC(0-t),[1],4800 ± 868 ng·h/mL
same,Cmax,[1],1460 ± 119 ng/mL
same,MRT,[1],4.97 ± 1.49 h
same,Tmax,[1],1.67 ± 0.58 h
same,half-life,[1],11.8 ± 5.7 h
same,disruption of APC‒Asef interaction (Co-IP),APC‒Asef interaction [5],notably diminished APC‒Asef PPI
CC(C)C[C@H](NC(=O)[C@H](CC1CCCCC1)NC(=O)[C@H](CCC(=O)O)NC(=O)c1ccncn1)C(=O)NC1CC1c1ccccc1 (stereo partly drawn) [AT8],IC50,APC‒Asef; [7],168 ± 9.5 µM
CC(C)C[C@H](NC(=O)[C@H](CC1CC1)NC(=O)[C@H](CCC(=O)O)NC(=O)c1ccncn1)C(=O)NC1CC1c1ccccc1 (stereo partly drawn) [AT7],IC50,APC‒Asef; [7],61.3 ± 7.2 µM
CSc1nccc(C(=O)N[C@@H](CCC(=O)O)C(=O)N[C@@H](Cc2ccc3ccccc3c2)C(=O)N[C@@H](CC(C)C)C(=O)N[C@H]2C[C@@H]2c2ccccc2)n1 [AT45],IC50,APC‒Asef; [7],8.61 ± 0.12 µM
CC(C)C[C@H](NC(=O)[C@H](Cc1ccc2ccccc2c1)NC(=O)[C@H](CCC(=O)O)NC(=O)c1ccncn1)C(=O)NC1CC1c1ccccc1 (stereo partly drawn) [AT10],IC50,APC‒Asef; [7],9.3 µM and 9.34 µM
same,fold increase in potency over AT6,APC‒Asef; from FP IC50,2 fold
CSc1nccc(C(=O)N[C@@H](CCC(=O)O)C(=O)N[C@@H](Cc2ccc3ccccc3c2)C(=O)N[C@@H](CC(C)C)C(=O)NC2CC2c2ccccc2)n1 (stereo partly drawn) [AT38],IC50,"APC‒Asef; pIC50, test set, Table 3, pIC50 = ‒Log [IC50 (μmol/L) × 10^−6]",0.708 µM
CSc1nccc(C(=O)N[C@@H](CCC(=O)O)C(=O)N[C@@H](Cc2ccc3ccccc3c2)C(=O)N[C@@H](CC(C)C)C(=O)N[C@@H]2C[C@H]2c2ccccc2)n1 [AT44],IC50,APC‒Asef; [7],0.48 ± 0.07 µM
CSc1nccc(C(=O)N[C@@H](CCC(=O)O)C(=O)N[C@H](Cc2ccc3ccccc3c2)C(=O)N[C@@H](CC(C)C)C(=O)NC2CC2c2ccccc2)n1 (stereo partly drawn) [AT43],IC50,APC‒Asef; [7],127 ± 6.6 µM
CSc1nccc(C(=O)N[C@@H](CCC(=O)O)C(=O)N[C@@H](CC2CCCCC2)C(=O)N[C@@H](CC(C)C)C(=O)NC2CC2c2ccccc2)n1 (stereo partly drawn) [AT42],IC50,APC‒Asef; [7],33 µM and 33.1 µM
CC(C)C[C@H](NC(=O)[C@H](CO)NC(=O)[C@H](CCC(=O)O)NC(=O)c1ccncn1)C(=O)NCC=Cc1ccccc1 [AT4],Inhibitory activity (inhibition rate %),APC‒Asef; at 400 μmol/L,13.1 ± 0.7%
same,inhibition at 400 µM,APC‒Asef,13%
CC(C)C[C@H](NC(=O)[C@H](Cc1ccccc1)NC(=O)[C@H](CCC(=O)O)NC(=O)c1ccncn1)C(=O)NC1CC1c1ccccc1 (stereo partly drawn) [AT9],IC50,APC‒Asef; [7],95.4 ± 7.5 µM
CSc1nccc(C(=O)N[C@@H](CC(=O)O)C(=O)N[C@@H](Cc2ccc3ccccc3c2)C(=O)N[C@@H](CC(C)C)C(=O)NC2CC2c2ccccc2)n1 (stereo partly drawn) [AT41],IC50,APC‒Asef; [7],19.3 ± 0.58 µM
CSc1ncc(Br)c(C(=O)N[C@@H](CCC(=O)O)C(=O)N[C@@H](Cc2ccc3ccccc3c2)C(=O)N[C@@H](CC(C)C)C(=O)N[C@@H]2C[C@H]2c2ccccc2)n1 [AT46],"migration of SW480 cells, Transwell",SW480 cells [2],no inhibition
same,disruption of APC‒Asef interaction (Co-IP),APC‒Asef interaction [6],dose-dependently attenuated the APC‒Asef interaction in cell lysates
same,"survival ability (proliferative viability) of SW480 cells, CCK-8",SW480 cells [3],did not damage the survival ability of SW480 cells
same,IC50,APC‒Asef; [7],0.11 ± 0.003 µM
same,fold increase in potency over parental MAI-400,APC‒Asef; from FP IC50,24 fold
same,"migration of SW480 cells, wound healing",SW480 cells [4],no inhibition
same,AUC(0-t),[1],124 ± 18.4 ng·h/mL
same,Cmax,[1],60.8 ± 5.65 ng/mL
same,MRT,[1],1.96 ± 0.58 h
same,Tmax,[1],0.83 ± 0.29 h
same,half-life,[1],1.2 ± 0.5 h
same,disruption of APC‒Asef interaction (Co-IP),APC‒Asef interaction [5],no disrupting effect on the APC‒Asef interaction in the cell model
CC(C)C[C@H](NC(=O)[C@H](CO)NC(=O)[C@H](CCC(=O)O)NC(=O)c1ccncn1)C(=O)NCCc1ccccc1 [AT3],IC50,APC‒Asef; [7],323 µM
same,inhibition at 400 µM,APC‒Asef,54.6 ± 2%
